Columns and labels:
[1] = biological target: Histone-lysine N-methyltransferase SUV39H2 (Homo sapiens, UniProt Q9H5I1); test: Inhibition of SUV39H2 assessed as hydrolysis of S-adenosyl-L-homocysteine after 2 mins by SAHH-coupled fluorescence assay
How it was run: (§1)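 Same coupled ThioGlo readout (25 mM potassium phosphate pH 7.5, 25 μM SAM, 5 μM SAHH, adenosine deaminase), 4 nM–16 μM inhibitor with 2 min preincubation, 20 min fluorescence at 360/528 nm. Enzyme and substrate by target: SETD7 200 nM with 100 μM H3(1–25); SETD8 250 nM with 500 μM H4(1–24); SUV39H2 100 nM with 200 μM H3K9Me1(1–15).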

MDA-MB-231 = test: Cytotoxicity against human MDA-MB-231 cells assessed as cell viability after 48 hrs by MTT assay; assay type: functional, cell-based; details: MDA-MB-231, 48 h
[2] = biological target: T1, Histone-lysine N-methyltransferase SETD7 (Homo sapiens, UniProt Q8WTS6); test: Inhibition of SETD7 assessed as hydrolysis of S-adenosyl-L-homocysteine after 2 mins by SAHH-coupled fluorescence assay; how it was run: as §1
T1 sequence (Q8WTS6 whole entry): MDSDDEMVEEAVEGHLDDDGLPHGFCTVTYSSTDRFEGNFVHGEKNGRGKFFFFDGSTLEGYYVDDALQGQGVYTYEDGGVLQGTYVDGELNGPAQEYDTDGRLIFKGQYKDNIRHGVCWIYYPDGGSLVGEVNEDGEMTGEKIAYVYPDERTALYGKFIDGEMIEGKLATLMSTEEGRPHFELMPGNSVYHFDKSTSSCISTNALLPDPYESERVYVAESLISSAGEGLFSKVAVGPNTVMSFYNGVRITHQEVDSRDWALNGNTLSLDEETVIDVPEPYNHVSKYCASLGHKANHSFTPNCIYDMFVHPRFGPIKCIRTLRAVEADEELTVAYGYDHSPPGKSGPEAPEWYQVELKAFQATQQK

[3] = biological target: T2, Histone-lysine N-methyltransferase EHMT1 (Homo sapiens, UniProt Q9H9B1); test: Inhibition of GLP assessed as hydrolysis of S-adenosyl-L-homocysteine after 2 mins by SAHH-coupled fluorescence assay
T2 sequence (Q9H9B1 whole entry): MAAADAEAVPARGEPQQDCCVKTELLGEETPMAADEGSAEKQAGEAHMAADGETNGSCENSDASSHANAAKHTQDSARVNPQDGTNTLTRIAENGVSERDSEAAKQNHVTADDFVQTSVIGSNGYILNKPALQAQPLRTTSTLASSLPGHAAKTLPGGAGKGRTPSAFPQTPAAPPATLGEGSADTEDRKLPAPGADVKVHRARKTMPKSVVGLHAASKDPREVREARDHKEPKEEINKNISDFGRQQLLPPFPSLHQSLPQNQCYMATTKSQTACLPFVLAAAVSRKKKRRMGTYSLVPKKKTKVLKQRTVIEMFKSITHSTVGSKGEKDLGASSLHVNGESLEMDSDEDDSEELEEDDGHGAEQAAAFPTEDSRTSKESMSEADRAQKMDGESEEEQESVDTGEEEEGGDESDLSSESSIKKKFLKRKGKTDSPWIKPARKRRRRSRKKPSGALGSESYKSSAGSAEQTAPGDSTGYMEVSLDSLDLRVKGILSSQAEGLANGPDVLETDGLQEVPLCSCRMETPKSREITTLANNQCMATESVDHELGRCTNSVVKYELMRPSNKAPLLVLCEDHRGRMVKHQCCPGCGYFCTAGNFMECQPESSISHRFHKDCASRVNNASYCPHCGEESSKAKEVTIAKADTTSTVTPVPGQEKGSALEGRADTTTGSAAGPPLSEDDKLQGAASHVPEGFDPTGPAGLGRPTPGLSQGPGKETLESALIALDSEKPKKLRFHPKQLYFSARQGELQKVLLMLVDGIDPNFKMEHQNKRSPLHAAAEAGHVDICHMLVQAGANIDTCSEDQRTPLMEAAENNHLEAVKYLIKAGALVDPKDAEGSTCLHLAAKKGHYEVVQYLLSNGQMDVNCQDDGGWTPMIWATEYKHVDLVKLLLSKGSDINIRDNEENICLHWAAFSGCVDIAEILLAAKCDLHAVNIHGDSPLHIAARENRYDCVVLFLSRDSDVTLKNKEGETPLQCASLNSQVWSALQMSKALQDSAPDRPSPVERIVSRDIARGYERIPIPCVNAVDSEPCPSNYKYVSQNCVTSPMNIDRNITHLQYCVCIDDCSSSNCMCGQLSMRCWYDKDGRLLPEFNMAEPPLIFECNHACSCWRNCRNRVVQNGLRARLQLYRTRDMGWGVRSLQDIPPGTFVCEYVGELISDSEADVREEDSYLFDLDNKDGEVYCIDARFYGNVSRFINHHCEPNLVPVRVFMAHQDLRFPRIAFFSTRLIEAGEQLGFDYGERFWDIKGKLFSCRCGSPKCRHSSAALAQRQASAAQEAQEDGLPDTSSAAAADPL
How it was run: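 GLP at 100 nM was tested by SAHH/adenosine deaminase/ThioGlo coupling in pH 7.5 potassium phosphate buffer with EDTA, MgCl2, Triton X-100 and 25 μM SAM. Inhibitor (4 nM–16 μM) was preincubated 2 min before adding 20 μM H3(1–25). Fluorescence rise (360/528 nm) was tracked 20 min and background-subtracted. IC50 from two independent experiments.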

[4] = biological target: Protein arginine N-methyltransferase 3 (Homo sapiens, UniProt O60678); test: Inhibition of PRMT3 assessed as hydrolysis of S-adenosyl-L-homocysteine after 2 mins by SAHH-coupled fluorescence assay
How it was run: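 Enzyme-coupled fluorescence readout. Methyltransfer product SAH is converted to homocysteine by SAHH in the presence of adenosine deaminase, and homocysteine is detected with the thiol-sensitive dye ThioGlo. Buffer is 25 mM potassium phosphate pH 7.5 with 1 mM EDTA, 2 mM MgCl2 and 0.01% Triton X-100, plus 5 μM SAHH, 0.3 U/mL deaminase, 25 μM SAM and 15 μM ThioGlo. PRMT3 is at 500 nM. Inhibitor (4 nM–16 μM) is preincubated 2 min, then 10 μM H4(1–24) peptide starts the reaction. Fluorescence is followed for 20 min at ex 360/em 528 nm and background-corrected. IC50 is fitted from two independent experiments.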

[5] = biological target: T3, N-lysine methyltransferase KMT5A (Homo sapiens, UniProt Q9NQR1); test: Inhibition of SETD8 assessed as hydrolysis of S-adenosyl-L-homocysteine after 2 mins by SAHH-coupled fluorescence assay; how it was run: as §1
T3 sequence (Q9NQR1 whole entry): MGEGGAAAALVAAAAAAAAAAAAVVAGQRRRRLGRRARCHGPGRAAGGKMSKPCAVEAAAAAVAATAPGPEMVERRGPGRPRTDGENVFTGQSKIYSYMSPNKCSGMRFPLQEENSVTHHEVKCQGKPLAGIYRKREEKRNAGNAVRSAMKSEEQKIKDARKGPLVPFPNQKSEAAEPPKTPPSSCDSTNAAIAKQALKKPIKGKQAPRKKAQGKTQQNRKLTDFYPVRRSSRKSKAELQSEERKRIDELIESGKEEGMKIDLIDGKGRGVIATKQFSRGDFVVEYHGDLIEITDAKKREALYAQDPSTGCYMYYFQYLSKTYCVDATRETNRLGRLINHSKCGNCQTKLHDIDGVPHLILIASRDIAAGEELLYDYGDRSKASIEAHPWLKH

Histone-lysine N-methyltransferase SUV39H2, sequence (Q9H5I1 whole entry): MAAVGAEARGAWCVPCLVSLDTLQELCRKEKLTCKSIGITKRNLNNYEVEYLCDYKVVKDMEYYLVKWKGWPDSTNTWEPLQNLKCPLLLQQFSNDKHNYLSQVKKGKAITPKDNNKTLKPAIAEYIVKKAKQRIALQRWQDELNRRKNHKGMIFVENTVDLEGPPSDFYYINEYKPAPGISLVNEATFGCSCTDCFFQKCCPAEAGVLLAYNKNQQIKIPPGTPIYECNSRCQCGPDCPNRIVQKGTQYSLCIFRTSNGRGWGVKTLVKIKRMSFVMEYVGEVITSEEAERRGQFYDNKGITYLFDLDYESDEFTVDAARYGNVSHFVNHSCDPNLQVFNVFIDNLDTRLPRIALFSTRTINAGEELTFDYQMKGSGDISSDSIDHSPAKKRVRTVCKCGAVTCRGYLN
Protein arginine N-methyltransferase 3, sequence (O60678 whole entry): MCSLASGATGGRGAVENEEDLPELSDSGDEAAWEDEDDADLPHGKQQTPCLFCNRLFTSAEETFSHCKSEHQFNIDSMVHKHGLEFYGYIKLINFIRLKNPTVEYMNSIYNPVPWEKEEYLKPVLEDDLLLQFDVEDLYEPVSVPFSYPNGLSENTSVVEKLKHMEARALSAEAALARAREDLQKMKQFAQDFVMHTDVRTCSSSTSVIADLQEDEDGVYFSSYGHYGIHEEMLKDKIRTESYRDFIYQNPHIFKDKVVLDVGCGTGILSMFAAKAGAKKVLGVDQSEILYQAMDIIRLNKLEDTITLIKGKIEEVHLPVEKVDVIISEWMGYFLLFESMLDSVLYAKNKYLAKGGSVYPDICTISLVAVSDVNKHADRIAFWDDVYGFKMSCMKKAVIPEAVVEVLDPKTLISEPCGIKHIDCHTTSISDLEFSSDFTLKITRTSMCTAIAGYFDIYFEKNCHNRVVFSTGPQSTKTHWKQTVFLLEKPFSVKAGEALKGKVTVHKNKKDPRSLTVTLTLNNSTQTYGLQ

SMILES: COc1cc2c(NC3CCN(C4CCCCC4)CC3)nc(N3CCCN(C(C)C)CC3)nc2cc1OCCCN1CCCCC1
- IC50 [1]: > 10 µM
- EC50 (MDA-MB-231): 3.3 µM
- IC50 [2]: > 10 µM
- IC50 [3]: < 0.015 µM
- IC50 [4]: > 10 µM
- IC50 [5]: > 10 µM
